From ChEMBL document CHEMBL1154870, “Synthesis of tropolone derivatives and evaluation of their in vitro neuroprotective activity” (Eur J Med Chem, 2010)

Assays:
HT-22 [1] = assay: Neuroprotective activity against glutamate-mediated oxidative stress-induced cell death in mouse HT22 cells assessed as survival after 24 hrs by MTT assay; format: functional, cell-based
Procedure, shortened: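 HT22 cells seeded at 4000/well in DMEM-Hepes-GlutaMAX with 10% FBS. After 24 h, 5 mM glutamate was added with or without test compound in fresh medium for 24 h. Viability was read by MTT formazan (OD 550 minus 670 nm), with DMSO vehicle controls. EC50 was the concentration keeping glutamate-exposed viability at 50% of unexposed cells. Mean ± SEM, ≥3 independent experiments.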

HT-22 [2] = assay: Ratio of beta-thujaplicin EC50 to drug EC50 for mouse HT22 cells
HT-22 [3] = assay: Neuroprotective activity against glutamate-mediated oxidative stress-induced cell death in mouse HT22 cells assessed as survival at 10 uM after 24 hrs by MTT assay; format: functional
Procedure, shortened: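 HT22 mouse hippocampal cells seeded at 4000/well in DMEM-Hepes-GlutaMAX with 10% FBS; after 24 h, challenged with 5 mM glutamate plus test compound in fresh medium for 24 h. MTT formazan read as dOD 550–670 nm. % neuroprotection = (CD_vehicle − CD_compound)/CD_vehicle; efficacy classed full/partial/weak as 67–100, 34–66, ≤33%. Mean of ≥3 independent experiments.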

| Compound | EC50 (HT-22 [1]; Mus musculus, HT-22, 24 h) | Ratio EC50 (HT-22 [2]) | Efficacy (HT-22 [3]) | EC50 (HT-22 [1]; ht-22) |
| --- | --- | --- | --- | --- |
| O=c1c(O)ccccc1CN1CCOCC1 | > 10000 nM | <0.5 | – | – |
| COc1cc(C(C)C)ccc(Cn2cc(Cc3ccccc3)nn2)c1=O | > 10000 nM | <0.5 | 30% | – |
| CC(C)c1ccc(CN2CCOCC2)c(=O)c(O)c1 | 2560 nM | 1.9 | 87% | – |
| COc1cc(C(C)C)ccc(COc2ccccn2)c1=O | > 10000 nM | <0.5 | – | – |
| CCOC(=O)N1CCN(Cc2ccc(C(C)C)cc(O)c2=O)CC1 | 1400 nM | 3.4 | 88% | – |
| CC(C)c1ccc(CN2CCN(c3ccc([N+](=O)[O-])cc3)CC2)c(=O)c(O)c1 | 1700 nM | 2.8 | 91% | – |
| CC(C)c1ccc(CN2CCN(Cc3ccc([N+](=O)[O-])cc3)CC2)c(=O)c(O)c1 | 960 nM | 5 | 100% | – |
| Cc1c(C)c2c(c(C)c1O)CCC(C)(C(=O)N1CCN(Cc3ccc(C(C)C)cc(O)c3=O)CC1)O2 (configuration not stated) | 80 nM | 60 | 62% | – |
| Cc1c(C)c2c(c(C)c1O)CCC(C)(C(=O)NCCN1CCN(Cc3ccc(C(C)C)cc(O)c3=O)CC1)O2 (configuration not stated) | 90 nM | 53 | 89% | – |
| CC(C)c1ccc(CN2CCN(Cc3ccc(C(C)C)cc(O)c3=O)CC2)c(=O)c(O)c1 | 920 nM | – | – | – |
| CC(C)c1cccc(=O)c(O)c1 [HINOKITIOL] | 4800 nM | 1 | 62% | – |
| O=c1cccccc1O [TROPOLONE] | > 10000 nM | <0.5 | – | – |
| VITAMIN E | – | – | – | 200 nM |
